dFosB act-1: activators of delta FosB homodimer, primary screen, biochemical, fluorescence polarization, TAMRA-CDK5 oligo, single point. Protein FosB (Mus musculus), P13346. purified delta FosB; percent of positive-control signal above neutral wells. activation, % at 25 µM. actives 0.99% (n = 340,000). AID 493131, 2011;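 active = mean activation above about 17%, with every replicate also reaching it, limit read from the data, passing the limit was not always enough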
SR-BI DiI-HDL act: activators of SR-BI mediated DiI-HDL uptake, primary screen, ldlA[mSR-BI] CHO cells, DiI fluorescence. 3 h; 100 = double the neutral-control signal. activation, % at 12.5 µM. actives 0.096% (n = 320,000). AID 504775, 2011;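 active = mean replicate activation of at least 60% and every replicate at or above 60%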;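 also: 0% = median plate neutral-control signal and 100% = twice that signal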
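System: CHO ldlA[mSR-BI] cells / Medium: HEPES-buffered (25 mM, pH 7.4) F12 plus 0.5% BSA / Probe or stimulus: labelled HDL, 10 µg/mL / Doses: single compound concentration, delivered by pin transfer / Schedule: 3 h, 37 °C / Measured by: DiI fluorescence, bottom read / Measure: cell-associated DiI fluorescence as measure of HDL uptake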
SR-BI DiI inh: inhibitors of SR-BI mediated HDL lipid uptake, primary screen, ldlA[mSR-BI] cells, fluorescence, single point; inhibition, % at 12.5 µM; Scavenger receptor class B member 1 (Mus musculus), Q61009; actives 0.96% (n = 320,000); ldlA[mSR-BI] CHO cells, DiI-HDL uptake fluorescence, 3 h;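 active = mean replicate inhibition of at least 70% and a set share of replicates each scoring 70 or more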;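 also: 0% = median of neutral control wells and 100% = median of positive control wells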
CDK5 p35 inh: inhibitors of human CDK5/p35 kinase, primary screen, biochemical, single concentration; Recombinant CDK5/p35, ADP-Glo luminescence, 60 min; inhibition, % at 10 µM; Cyclin-dependent kinase 5 (Homo sapiens) + Cyclin-dependent kinase 5 activator 1 (Homo …; actives 0.01% (n = 330,000); AID 488839, 2010;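 active = highest replicate inhibition of at least 50% and at least 75% of replicates reaching 50%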;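 also: plate controls were DMSO neutral control for no effect and GW8510 at 10 µM for full effect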
Target sequence (Q00535 whole entry, looked up): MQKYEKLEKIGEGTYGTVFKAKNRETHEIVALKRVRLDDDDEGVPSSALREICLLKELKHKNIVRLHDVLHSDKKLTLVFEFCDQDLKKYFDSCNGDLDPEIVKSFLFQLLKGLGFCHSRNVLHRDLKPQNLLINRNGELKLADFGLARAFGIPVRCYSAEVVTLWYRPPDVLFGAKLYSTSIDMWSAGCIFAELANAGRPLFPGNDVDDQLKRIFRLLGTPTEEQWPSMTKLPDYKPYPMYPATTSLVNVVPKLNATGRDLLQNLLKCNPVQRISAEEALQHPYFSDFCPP
Target sequence (Q15078 whole entry, looked up): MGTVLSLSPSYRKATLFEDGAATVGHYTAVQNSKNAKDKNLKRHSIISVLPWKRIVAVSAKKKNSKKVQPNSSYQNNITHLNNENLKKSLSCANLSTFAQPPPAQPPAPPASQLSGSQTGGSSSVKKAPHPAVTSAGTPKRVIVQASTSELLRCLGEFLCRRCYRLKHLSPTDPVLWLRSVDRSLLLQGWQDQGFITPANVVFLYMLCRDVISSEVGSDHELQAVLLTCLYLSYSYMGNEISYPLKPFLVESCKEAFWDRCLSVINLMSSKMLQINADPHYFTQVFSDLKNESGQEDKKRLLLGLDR
DYRK1A inh: rat Dyrk1A kinase inhibitors, primary screen, biochemical, single point, plate reader | Dual specificity tyrosine-phosphorylation-regulated kinase 1A (Rattus norvegicus), Q63470 | ADP-Glo luminescence, NFATc1 peptide | inhibition, % at 12.5 µM | actives 0.43% (n = 310,000) | AID 504441, 2011;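 also: plate controls were vehicle with enzyme for no effect and no enzyme for full effect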
NSD2 inh: NSD2 histone methyltransferase inhibitors, primary screen, biochemical, AlphaScreen, single concentration, set 2 | NSD2 peptide methylation, 120 min | inhibition, % at 12.5 µM | actives 0.54% (n = 310,000)
dFosB act-2: activators of mouse delta FosB DNA binding, confirmation, biochemical, fluorescence polarization, TAMRA-CDK5 oligo, cherry-picked samples; shares compounds with dFosB act-1; purified delta FosB; normalised: neutral wells 0, positive control 100; activation, % at 24.9 µM; 2,400 tested, under 10 active;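 active = highest replicate activation at or above 34% and every replicate reaching that threshold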;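 also: higher polarization means more probe DNA bound by delta FosB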
* marks the source's active call; other numbers are inactive results. An excerpt weighted towards active compounds, which were near 2.5% of everything screened. Rule as the data show it, unless noted: active = inhibition above about 50%; inactive = the rest.

Results for CC(=O)NCCc1c[nH]c2ccc(OCC(O)CNC(C)(C)C)cc12 (stereo unspecified) ?
dFosB act-1: 3; SR-BI DiI-HDL act: -5; SR-BI DiI inh: 5; CDK5 p35 inh: -1; NSD2 inh: 4

How did CC(=O)Nc1ccccc1NC(=O)C/C(C)=N/NC(=O)c1cccnc1 do in these assays?
dFosB act-1: -1; SR-BI DiI-HDL act: 20; SR-BI DiI inh: -20; CDK5 p35 inh: 2; DYRK1A inh: -8; NSD2 inh: 3

What do the screens show for `Nc1ccccc1SC1CC(=O)N(c2ccc(Cl)c(Cl)c2)C1=O` (stereo unspecified)?
dFosB act-1: 27*; SR-BI DiI-HDL act: 6; SR-BI DiI inh: -6; CDK5 p35 inh: 0; DYRK1A inh: 3; NSD2 inh: -2; dFosB act-2: 2

What do the screens show for `CCOc1ccccc1C=NNC(=O)C(=O)NN=Cc1ccccc1OCC`?
dFosB act-1: 1; SR-BI DiI-HDL act: -25; SR-BI DiI inh: 25; CDK5 p35 inh: 2; DYRK1A inh: -2; NSD2 inh: -3

How did NC(=O)c1c(NC(=O)Cn2nc(C(=O)O)c3ccccc3c2=O)sc2c1CCC2 do in these assays?
dFosB act-1: 33*; CDK5 p35 inh: 0; DYRK1A inh: -3; dFosB act-2: 2

Results for COc1ccc(Cn2c(=N)c(C(=O)NC3CCCCC3)cc3c(=O)n4ccccc4nc32)cc1 ?
dFosB act-1: 34*; SR-BI DiI-HDL act: -20; SR-BI DiI inh: 20; NSD2 inh: -27; dFosB act-2: 5

How did Cc1noc(C)c1C(=O)Nc1cccc(S(=O)(=O)N2CCCCC2)c1 do in these assays?
dFosB act-1: -2; SR-BI DiI-HDL act: 8; SR-BI DiI inh: -8; CDK5 p35 inh: 1; DYRK1A inh: 2; NSD2 inh: -2

Results for CN(C)CCCN(C(=O)c1ccc2c(c1)CCCC2)c1nc2ccc(Cl)cc2s1 ?
dFosB act-1: 6; SR-BI DiI-HDL act: -29; SR-BI DiI inh: 29; CDK5 p35 inh: 0; DYRK1A inh: -1; NSD2 inh: -2

How did Cc1ccccc1NC(=O)Cn1nnc2c(cnn2-c2ccc(F)cc2)c1=O do in these assays?
dFosB act-1: 18*; SR-BI DiI-HDL act: 3; SR-BI DiI inh: -3; CDK5 p35 inh: -1; dFosB act-2: 4

Results for O=C(O)c1cc(S(=O)(=O)N2CC=C(c3ccccc3)CC2)ccc1O ?
dFosB act-1: -13; SR-BI DiI-HDL act: 0; SR-BI DiI inh: 0; CDK5 p35 inh: -1; DYRK1A inh: 7; NSD2 inh: 3

How did CCOc1ccc2nc(N(CCCN(C)C)C(=O)c3ccc4c(c3)CCCC4)sc2c1 do in these assays?
dFosB act-1: 26*; SR-BI DiI-HDL act: -11; SR-BI DiI inh: 11; CDK5 p35 inh: -1; DYRK1A inh: 3; NSD2 inh: 11; dFosB act-2: 5

How did CNc1ncnc2c1ncn2[C@H]1CN(Cc2ccc(-c3ccccc3)cc2)C[C@@H](CO)O1 do in these assays?
NSD2 inh: -1

How did CCOc1ccc(/C=N/NC(=O)c2nnn(-c3nonc3N)c2-c2cccs2)cc1 do in these assays?
dFosB act-1: 10; SR-BI DiI-HDL act: -63; SR-BI DiI inh: 63; CDK5 p35 inh: -2; DYRK1A inh: 3; NSD2 inh: -1

How did COc1ccc2nc(NC(=O)c3ccc(F)cc3)sc2c1 do in these assays?
dFosB act-1: 14; SR-BI DiI-HDL act: -36; SR-BI DiI inh: 36; CDK5 p35 inh: 1; DYRK1A inh: 1; NSD2 inh: 1

How did O=C(CSc1nnc(NC(=O)c2ccco2)s1)Nc1ccc(F)cc1 do in these assays?
dFosB act-1: 19*; SR-BI DiI-HDL act: 33; SR-BI DiI inh: -33; CDK5 p35 inh: -2; DYRK1A inh: 5; NSD2 inh: -1; dFosB act-2: -5

Results for CCOc1ccccc1N1CCN(Cc2ccco2)CC1 ?
dFosB act-1: -8; SR-BI DiI-HDL act: 21; SR-BI DiI inh: -21; CDK5 p35 inh: 1; DYRK1A inh: -1; NSD2 inh: 0

What do the screens show for `O=C(/C=C/NCc1cccnc1)c1ccc(Br)cc1`?
dFosB act-1: 1; SR-BI DiI-HDL act: 12; SR-BI DiI inh: -12; CDK5 p35 inh: 1; DYRK1A inh: 13; NSD2 inh: 3

Results for N#Cc1cc2c(nc1SCC(=O)Nc1sc3c(c1C#N)CCC3)CCCC2 ?
dFosB act-1: 0; SR-BI DiI-HDL act: -58; SR-BI DiI inh: 58; CDK5 p35 inh: 1; DYRK1A inh: 20; NSD2 inh: -1

How did COc1ccc(CNc2nc3c(c(=O)[nH]c(=O)n3C)n2Cc2ccccc2C)cc1 do in these assays?
dFosB act-1: 18*; SR-BI DiI-HDL act: -4; SR-BI DiI inh: 4; CDK5 p35 inh: -4; DYRK1A inh: 0; dFosB act-2: 0

What do the screens show for `O=C(CCN1C(=O)c2cccc3cccc(c23)C1=O)Nc1ccccc1`?
dFosB act-1: 27*; SR-BI DiI-HDL act: 24; SR-BI DiI inh: -24; CDK5 p35 inh: 0; DYRK1A inh: 0; NSD2 inh: -2; dFosB act-2: 0

Results for C[C@@H]1CN([C@@H](C)CO)C(=O)c2cccc(NC(=O)Nc3ccc(F)cc3)c2O[C@@H]1CN(C)Cc1ccc(Oc2ccccc2)cc1 ?
dFosB act-1: 43*; SR-BI DiI-HDL act: 8; SR-BI DiI inh: -8; CDK5 p35 inh: 0; DYRK1A inh: 11; dFosB act-2: 0

What do the screens show for `COc1ccc(Br)cc1/C=C(\C(=O)O)c1ccc(S(=O)(=O)N2CCCCC2)s1`?
dFosB act-1: -7; SR-BI DiI-HDL act: 11; SR-BI DiI inh: -11; CDK5 p35 inh: -1; DYRK1A inh: 1; NSD2 inh: 9

Results for O=C(COc1ncnc2ccccc12)Nc1cc([N+](=O)[O-])ccc1Cl ?
dFosB act-1: 21*; SR-BI DiI-HDL act: -16; SR-BI DiI inh: 16; CDK5 p35 inh: -5; DYRK1A inh: 0; NSD2 inh: 1; dFosB act-2: -1

What do the screens show for `O=C(COC(=O)c1ccc(S(=O)(=O)N2CCCCC2)cc1)Nc1ccccc1`?
dFosB act-1: 21*; SR-BI DiI-HDL act: 7; SR-BI DiI inh: -7; CDK5 p35 inh: 1; NSD2 inh: -2; dFosB act-2: 2
